Among the data in ChEMBL document CHEMBL3351780, “Novel hybrids of metronidazole and quinolones: synthesis, bioactive evaluation, cytotoxicity, preliminary antimicrobial mechanism and effect of metal ions on their transportation by human serum albumin” (Eur J Med Chem, 2014) are MIC values, retold here.

Values after ≈ are worked out from the molar mass of the structure shown.

Holding throughout (assay type): functional
The subject of one experiment is Micrococcus luteus. Put plainly: Antibacterial activity against Micrococcus luteus by two-fold serial dilution method. The method in brief:
(§1)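 Standard two-fold serial dilution in 96-well microtest plates following NCCLS. Top dilutions printed as 32, 16, 8, 4, 2, 1, 0.5 ug/mL. Wells inoculated and held at 37 °C for 24 h. Growth judged visually and by spectrophotometer, in triplicate. MIC is the lowest concentration giving complete growth inhibition.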

Experiment [1] concerns Staphylococcus aureus. Put plainly: Antibacterial activity against methicillin-resistant Staphylococcus aureus N315 by two-fold serial dilution method. An outline of the steps:
(§2)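 MIC read as the lowest concentration giving complete growth inhibition. Two-fold serial dilutions were made in 96-well plates following NCCLS, giving a series down to 0.5 µg/mL (…32, 16, 8, 4, 2, 1, 0.5). Plates were inoculated and incubated at 37 °C for 24 h. A DMSO-with-inoculum control without drug was included. Growth was monitored visually and spectrophotometrically, in triplicate.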

Experiment [2] has as its system Staphylococcus aureus. Kind of experiment: Antibacterial activity against Staphylococcus aureus ATCC 25923 by two-fold serial dilution method. An outline of the steps:
as §1

In the next experiment the test system is Bacillus spizizenii. Put plainly: Antibacterial activity against Bacillus subtilis ATCC 6633 by two-fold serial dilution method. An outline of the steps: as §1
Another experiment has as its system Pseudomonas aeruginosa. Put plainly: Antibacterial activity against Pseudomonas aeruginosa by two-fold serial dilution method. An outline of the steps: as §1
The test system of the next experiment is Escherichia coli. Put plainly: Antibacterial activity against Escherichia coli DH52 by two-fold serial dilution method. The method in brief:
as §1

The subject of a further experiment is Shigella dysenteriae. Kind of experiment: Antibacterial activity against Shigella dysenteriae by two-fold serial dilution method. An outline of the steps:
as §2

Experiment [3] in a line: Antibacterial activity against Eberthella typhosa by two-fold serial dilution method. An outline of the steps: as §2
The subject of the next experiment is Cyberlindnera jadinii. Kind of experiment: Antifungal activity against Candida utilis after 24 hrs by microbroth dilution method. As to conditions: Williopsis jadinii. The method in brief:
(§3)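 Spore suspension prepared in sterile distilled water from one-day-old cultures on Sabouraud agar, final 1-5 x 10^3 spores/mL. Compounds were serially diluted in RPMI 1640 to give eleven dilutions. Incubation at 35 °C for 24 h. Growth read visually and spectrophotometrically, in triplicate. MIC is the lowest concentration with complete inhibition.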
A general note: Broth dilution looks for growth in wells or tubes with falling amounts of substance.

The subject of the next experiment is Saccharomyces cerevisiae. Put plainly: Antifungal activity against Saccharomyces cerevisiae after 24 hrs by microbroth dilution method. The method in brief:
as §3

For a further experiment, the system named is Candida albicans. Kind of experiment: Antifungal activity against Candida albicans ATCC 76615 after 24 hrs by microbroth dilution method. As to conditions: ATCC 76615, 24 h. The method in brief: as §3
For the next experiment, the system named is Pichia norvegensis. Put plainly: Antifungal activity against Candida mycoderma after 24 hrs by microbroth dilution method.

On to `CCOC(=O)c1cn(CC(O)Cn2c([N+](=O)[O-])cnc2C)c2c(F)cc(F)cc2c1=O` (racemic), for which the MIC was 4 µg/mL (≈ 9.17 µM) with Micrococcus luteus; 16 µg/mL (≈ 36.7 µM) in the experiment with Staphylococcus aureus [1]; 8 µg/mL (≈ 18.3 µM) against Staphylococcus aureus [2]; 32 µg/mL (≈ 73.3 µM) with Bacillus spizizenii; 4 µg/mL (≈ 9.17 µM) against Pseudomonas aeruginosa; 4 µg/mL (≈ 9.17 µM) with Escherichia coli. The MIC with Shigella dysenteriae turned out to be 16 µg/mL (≈ 36.7 µM); in experiment [3] it was 4 µg/mL (≈ 9.17 µM); with Cyberlindnera jadinii it was 64 µg/mL (≈ 147 µM); in the experiment with Saccharomyces cerevisiae it was 64 µg/mL (≈ 147 µM); with Candida albicans it was 128 µg/mL (≈ 293 µM); with Pichia norvegensis, 64 µg/mL (≈ 147 µM).
In the case of `CCOC(=O)c1cn(CC(O)Cn2cnc([N+](=O)[O-])c2)c2cc(Cl)c(F)cc2c1=O` (racemic), the MIC came out at 16 µg/mL (≈ 36.5 µM) with Micrococcus luteus; 4 µg/mL (≈ 9.12 µM) in the experiment with Staphylococcus aureus [1]; 16 µg/mL (≈ 36.5 µM) in the experiment on Staphylococcus aureus [2]; 16 µg/mL (≈ 36.5 µM) against Bacillus spizizenii; 16 µg/mL (≈ 36.5 µM) in the experiment on Pseudomonas aeruginosa; 32 µg/mL (≈ 72.9 µM) in the experiment with Escherichia coli. Further, the MIC worked out at 16 µg/mL (≈ 36.5 µM) with Shigella dysenteriae; 8 µg/mL (≈ 18.2 µM) in [3]; 32 µg/mL (≈ 72.9 µM) against Cyberlindnera jadinii; 64 µg/mL (≈ 146 µM) with Saccharomyces cerevisiae; 32 µg/mL (≈ 72.9 µM) in the experiment with Candida albicans; 128 µg/mL (≈ 292 µM) in the experiment with Pichia norvegensis.
As to `CCOC(=O)c1cn(CC(O)Cn2cnc([N+](=O)[O-])c2)c2cc(C(F)(F)F)ccc2c1=O` (racemic), the MIC is 8 µg/mL (≈ 17.6 µM) in the experiment on Micrococcus luteus; 4 µg/mL (≈ 8.8 µM) in the experiment with Staphylococcus aureus [1]; 8 µg/mL (≈ 17.6 µM) with Staphylococcus aureus [2]; 4 µg/mL (≈ 8.8 µM) in the experiment on Bacillus spizizenii; 64 µg/mL (≈ 141 µM) in the experiment on Pseudomonas aeruginosa; 128 µg/mL (≈ 282 µM) against Escherichia coli. Moreover, the MIC stood at 16 µg/mL (≈ 35.2 µM) with Shigella dysenteriae; 64 µg/mL (≈ 141 µM) in [3]; 16 µg/mL (≈ 35.2 µM) against Cyberlindnera jadinii; 16 µg/mL (≈ 35.2 µM) in the experiment with Saccharomyces cerevisiae; 16 µg/mL (≈ 35.2 µM) with Candida albicans; 32 µg/mL (≈ 70.4 µM) in the experiment with Pichia norvegensis.
Turning to `CCOC(=O)c1cn(CC2CO2)c2cc(Cl)c(F)cc2c1=O` (racemic), the minimum inhibitory concentration (MIC) with Micrococcus luteus amounted to 64 µg/mL (≈ 196 µM); against Staphylococcus aureus [1] it was 8 µg/mL (≈ 24.6 µM); with Staphylococcus aureus [2] it was 128 µg/mL (≈ 393 µM); against Bacillus spizizenii, 128 µg/mL (≈ 393 µM); against Pseudomonas aeruginosa, 32 µg/mL (≈ 98.2 µM); in the experiment with Escherichia coli it was 64 µg/mL (≈ 196 µM). Further, the MIC against Shigella dysenteriae amounted to 128 µg/mL (≈ 393 µM); in experiment [3], 8 µg/mL (≈ 24.6 µM); against Cyberlindnera jadinii it was 512 µg/mL (≈ 1570 µM); in the experiment on Saccharomyces cerevisiae, 4 µg/mL (≈ 12.3 µM); in the experiment on Candida albicans, 64 µg/mL (≈ 196 µM); against Pichia norvegensis, 1 µg/mL (≈ 3.07 µM).
As to `CCOC(=O)c1cn(CC(O)Cn2cnc([N+](=O)[O-])c2)c2ccc(OC)cc2c1=O` (racemic), the MIC against Micrococcus luteus is 512 µg/mL (≈ 1230 µM); against Staphylococcus aureus [1] it was 4 µg/mL (≈ 9.61 µM); in the experiment with Staphylococcus aureus [2] it was 4 µg/mL (≈ 9.61 µM); against Bacillus spizizenii, 64 µg/mL (≈ 154 µM); against Pseudomonas aeruginosa, 64 µg/mL (≈ 154 µM); against Escherichia coli it was 2 µg/mL (≈ 4.8 µM). In addition, the MIC with Shigella dysenteriae amounted to 32 µg/mL (≈ 76.9 µM); in experiment [3] it was 256 µg/mL (≈ 615 µM); against Cyberlindnera jadinii, 8 µg/mL (≈ 19.2 µM); in the experiment on Saccharomyces cerevisiae it was 4 µg/mL (≈ 9.61 µM); with Candida albicans, 16 µg/mL (≈ 38.4 µM); against Pichia norvegensis, 512 µg/mL (≈ 1230 µM).
Take `CCOC(=O)c1cn(CC(O)Cn2cnc([N+](=O)[O-])c2)c2c(F)cccc2c1=O` (racemic): the MIC in the experiment on Micrococcus luteus is 64 µg/mL (≈ 158 µM); with Staphylococcus aureus [1] it was 8 µg/mL (≈ 19.8 µM); in the experiment with Staphylococcus aureus [2], 256 µg/mL (≈ 633 µM); with Bacillus spizizenii, 32 µg/mL (≈ 79.1 µM); in the experiment with Pseudomonas aeruginosa it was 32 µg/mL (≈ 79.1 µM); with Escherichia coli, 32 µg/mL (≈ 79.1 µM). Also, the MIC came to 16 µg/mL (≈ 39.6 µM) against Shigella dysenteriae; 32 µg/mL (≈ 79.1 µM) in [3]; 16 µg/mL (≈ 39.6 µM) against Cyberlindnera jadinii; 256 µg/mL (≈ 633 µM) in the experiment on Saccharomyces cerevisiae; 128 µg/mL (≈ 317 µM) against Candida albicans; 256 µg/mL (≈ 633 µM) with Pichia norvegensis.
In the case of `CCOC(=O)c1cn(CC(O)Cn2c([N+](=O)[O-])cnc2C)c2c(Cl)cc(Cl)cc2c1=O` (racemic), the MIC in the experiment with Micrococcus luteus was 16 µg/mL (≈ 34.1 µM); in the experiment with Staphylococcus aureus [1] it was 32 µg/mL (≈ 68.2 µM); with Staphylococcus aureus [2], 16 µg/mL (≈ 34.1 µM); with Bacillus spizizenii, 8 µg/mL (≈ 17 µM); with Pseudomonas aeruginosa it was 16 µg/mL (≈ 34.1 µM); in the experiment with Escherichia coli, 16 µg/mL (≈ 34.1 µM). The MIC in the experiment on Shigella dysenteriae worked out at 8 µg/mL (≈ 17 µM); in experiment [3] it was 8 µg/mL (≈ 17 µM); with Cyberlindnera jadinii, 256 µg/mL (≈ 546 µM); with Saccharomyces cerevisiae it was 128 µg/mL (≈ 273 µM); with Candida albicans, 64 µg/mL (≈ 136 µM); in the experiment with Pichia norvegensis, 64 µg/mL (≈ 136 µM).
As for `CCOC(=O)c1cn(CC2CO2)c2ccc(OC)cc2c1=O` (racemic), the MIC with Micrococcus luteus came to 128 µg/mL (≈ 422 µM); against Staphylococcus aureus [1] it was 64 µg/mL (≈ 211 µM); in the experiment with Staphylococcus aureus [2] it was 32 µg/mL (≈ 106 µM); against Bacillus spizizenii, 16 µg/mL (≈ 52.8 µM); in the experiment with Pseudomonas aeruginosa it was 32 µg/mL (≈ 106 µM); against Escherichia coli it was 16 µg/mL (≈ 52.8 µM). The MIC against Shigella dysenteriae came to 64 µg/mL (≈ 211 µM); in experiment [3], 1 µg/mL (≈ 3.3 µM); in the experiment with Cyberlindnera jadinii it was 512 µg/mL (≈ 1690 µM); with Saccharomyces cerevisiae it was 4 µg/mL (≈ 13.2 µM); in the experiment with Candida albicans, 64 µg/mL (≈ 211 µM); in the experiment with Pichia norvegensis, 32 µg/mL (≈ 106 µM).
In the case of `CCOC(=O)c1cn(CC(O)Cn2c([N+](=O)[O-])cnc2C)c2cc(C(F)(F)F)ccc2c1=O` (racemic), the MIC against Micrococcus luteus was 4 µg/mL (≈ 8.54 µM); in the experiment with Staphylococcus aureus [1], 8 µg/mL (≈ 17.1 µM); in the experiment on Staphylococcus aureus [2], 4 µg/mL (≈ 8.54 µM); against Bacillus spizizenii, 16 µg/mL (≈ 34.2 µM); against Pseudomonas aeruginosa, 8 µg/mL (≈ 17.1 µM); in the experiment with Escherichia coli it was 2 µg/mL (≈ 4.27 µM). The MIC amounted to 2 µg/mL (≈ 4.27 µM) against Shigella dysenteriae; 4 µg/mL (≈ 8.54 µM) in experiment [3]; 128 µg/mL (≈ 273 µM) in the experiment with Cyberlindnera jadinii; 8 µg/mL (≈ 17.1 µM) in the experiment on Saccharomyces cerevisiae; 8 µg/mL (≈ 17.1 µM) in the experiment with Candida albicans; 32 µg/mL (≈ 68.3 µM) against Pichia norvegensis.

As a reminder, the MIC is the lowest concentration found to suppress growth.
